Measurements published in publication PMC4121111 (Clinical cancer research : an official journal of the …, 2014).

Tests used:
GRPR [1] = target: T1, GRPR (Homo sapiens, UniProt P30550); experiment: Cell binding study by FACS, PC3 cells; format: cell-based; conditions: 3×10^5 cells, 3 pmoles agent in PBS, 15 min, 4 °C, triplicates
In short: (§1)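 Cell lines came from ATCC and were grown per supplier instructions. 3×10^5 cells were incubated with 3 pmoles dye-peptide conjugate in PBS for 15 min at 4 °C, and cell fluorescence was measured. A scrambled-peptide conjugate served as control. For PC3 only, specificity was tested by co-incubation with bombesin (1.5×10−11 to 1.5×10−8 moles). Triplicates.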

[2] = Blood metabolism in living mice; format: in vivo
GRPR in PC3 tumors = GRPR in PC3 tumors (Homo sapiens, UniProt P30550); experiment: Photoacoustic imaging of GRPR in PC3 tumors in mice; format: in vivo; conditions: 30 to 60 minutes post injection of 10 nmol
In short: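 Eight-week-old male nude mice carried flank PC3 xenografts (3 million cells, tumors 0.5–0.7 cm). Imaging used photoacoustic CT at 750 nm (100 views, 100 pulses/view) before and 30 and 60 min after tail-vein injection of 10 nmol agent in 200 µL PBS pH 7.4. The scrambled-peptide control group had n=4 and the active group n=6. 3D filtered back-projection; standard deviation.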

GRPR [3] = target: T1, GRPR; experiment: Cell binding study by FACS, LNCaP cells; format: cell-based; conditions: 3×10^5 cells, 3 pmoles agent in PBS, 15 min, 4 °C, triplicates
In short: as §1

GRPR [4] = conditions: cited from earlier work

T1 sequence (P30550 whole entry): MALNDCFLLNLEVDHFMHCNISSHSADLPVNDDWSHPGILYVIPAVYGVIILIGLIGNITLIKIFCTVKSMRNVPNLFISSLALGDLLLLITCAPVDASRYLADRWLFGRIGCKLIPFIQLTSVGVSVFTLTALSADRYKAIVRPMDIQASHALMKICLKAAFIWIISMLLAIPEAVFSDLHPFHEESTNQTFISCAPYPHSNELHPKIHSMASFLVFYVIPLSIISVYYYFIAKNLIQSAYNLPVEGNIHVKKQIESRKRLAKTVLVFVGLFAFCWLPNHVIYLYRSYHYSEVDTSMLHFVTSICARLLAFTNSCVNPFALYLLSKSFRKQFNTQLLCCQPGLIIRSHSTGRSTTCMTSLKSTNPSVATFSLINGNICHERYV
Chain of GRPR in PC3 tumors (P30550 whole entry): as above

Q: Which “binding to PC3 cells (cell fluorescence)” value (GRPR [1]) does the source give for GGGHdFGWStaAQLV-NH2 [CAA3G-740] here?
A: did not show appreciable binding

Q: Which “binding to PC3 cells (cell fluorescence)” value (GRPR [1]) does the source give for GGGdFQWAVGHStaL-NH2 [AA3G-740] here?
A: intense labeling

Q: What about the blood lifetime [2] of the same substance?
A: short blood lifetime

Q: And the “level present in blood at 60 minutes postinjection” value ([2]; HPLC)?
A: low level

Q: What about the “composition in mouse blood at 30 minutes post injection (HPLC)” value ([2]; blood, 30 minutes post injection, HPLC, three mice) of the same substance?
A: major peak observed in blood at 30 minutes post injection was of the parent

Q: What about the “proteolysis in mouse blood” value ([2]; blood, 30 minutes postinjection, HPLC) of the same substance?
A: no indication of proteolysis

Q: What about the “composition in mouse blood at one hour post injection (HPLC)” value ([2]; blood, 60 minutes post injection, HPLC) of the same substance?
A: intact agent was still the major component

Q: What about the “course of tumor photoacoustic signal over time” value (GRPR in PC3 tumors) of the same substance?
A: increased over time

Q: And the “binding to LNCaP cells (cell fluorescence)” value (GRPR [3])?
A: minimal binding

Q: Which results are given for dFQWAVGHStaL-NH2?
A: binding affinity (GRPR [4]): high affinity binding; functional activity (GRPR [4]): antagonist activity
